Laboratory results: ChEMBL document CHEMBL4665726, “Development of a selective HDAC inhibitor aimed at reactivating the HIV latent reservoir” (Bioorg Med Chem Lett, 2020)

Assays:
[1] = molecular target: Histone deacetylase 2 (Homo sapiens, UniProt Q92769); assay: Inhibition of HDAC2 (unknown origin)
[2] = molecular target: T1, Class 1 histone deacetylase (Homo sapiens, UniProt Q13547+O15379+Q92769+Q9BY41); assay: Inhibition of Class 1 HDAC in VSV-G-pseudotyped HIV infected human 2C4 cell Jurkat model assessed as reactivation of HIV latency in presence of 0.1% NHS by fluorescent reporter gene assay
How it was run: (§1)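 Latently infected Jurkat 2C4 cells (HIV latency model) were tested for reactivation of silenced provirus in parallel at two normal human serum levels: 0.1% and 5%. The paired runs gauge the potency shift from plasma protein binding.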

[3] = molecular target: T1, Class 1 histone deacetylase; assay: Inhibition of Class 1 HDAC in VSV-G-pseudotyped HIV infected human 2C4 cell Jurkat model assessed as reactivation of HIV latency in presence of 5% NHS by fluorescent reporter gene assay; how it was run: as §1
[4] = molecular target: T2, Histone deacetylase 8 (Homo sapiens, UniProt Q9BY41); assay: Inhibition of HDAC8 (unknown origin)
T2 sequence (Q9BY41 whole entry): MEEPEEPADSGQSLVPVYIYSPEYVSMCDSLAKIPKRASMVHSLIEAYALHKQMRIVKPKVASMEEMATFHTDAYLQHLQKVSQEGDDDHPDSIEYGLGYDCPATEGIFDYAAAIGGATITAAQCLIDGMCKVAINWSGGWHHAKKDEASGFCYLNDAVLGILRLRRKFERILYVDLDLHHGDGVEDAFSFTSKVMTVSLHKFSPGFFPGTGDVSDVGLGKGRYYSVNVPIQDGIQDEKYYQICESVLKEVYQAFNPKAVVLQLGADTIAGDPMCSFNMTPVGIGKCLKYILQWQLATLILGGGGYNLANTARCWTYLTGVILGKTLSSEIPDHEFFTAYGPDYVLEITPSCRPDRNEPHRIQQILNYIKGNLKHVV

[5] = molecular target: Histone deacetylase 3 (Homo sapiens, UniProt O15379); assay: Inhibition of HDAC3 (unknown origin)
[6] = molecular target: T3, Protein deacetylase HDAC6 (Homo sapiens, UniProt Q9UBN7); assay: Inhibition of HDAC6 (unknown origin)
T3 sequence (Q9UBN7 whole entry): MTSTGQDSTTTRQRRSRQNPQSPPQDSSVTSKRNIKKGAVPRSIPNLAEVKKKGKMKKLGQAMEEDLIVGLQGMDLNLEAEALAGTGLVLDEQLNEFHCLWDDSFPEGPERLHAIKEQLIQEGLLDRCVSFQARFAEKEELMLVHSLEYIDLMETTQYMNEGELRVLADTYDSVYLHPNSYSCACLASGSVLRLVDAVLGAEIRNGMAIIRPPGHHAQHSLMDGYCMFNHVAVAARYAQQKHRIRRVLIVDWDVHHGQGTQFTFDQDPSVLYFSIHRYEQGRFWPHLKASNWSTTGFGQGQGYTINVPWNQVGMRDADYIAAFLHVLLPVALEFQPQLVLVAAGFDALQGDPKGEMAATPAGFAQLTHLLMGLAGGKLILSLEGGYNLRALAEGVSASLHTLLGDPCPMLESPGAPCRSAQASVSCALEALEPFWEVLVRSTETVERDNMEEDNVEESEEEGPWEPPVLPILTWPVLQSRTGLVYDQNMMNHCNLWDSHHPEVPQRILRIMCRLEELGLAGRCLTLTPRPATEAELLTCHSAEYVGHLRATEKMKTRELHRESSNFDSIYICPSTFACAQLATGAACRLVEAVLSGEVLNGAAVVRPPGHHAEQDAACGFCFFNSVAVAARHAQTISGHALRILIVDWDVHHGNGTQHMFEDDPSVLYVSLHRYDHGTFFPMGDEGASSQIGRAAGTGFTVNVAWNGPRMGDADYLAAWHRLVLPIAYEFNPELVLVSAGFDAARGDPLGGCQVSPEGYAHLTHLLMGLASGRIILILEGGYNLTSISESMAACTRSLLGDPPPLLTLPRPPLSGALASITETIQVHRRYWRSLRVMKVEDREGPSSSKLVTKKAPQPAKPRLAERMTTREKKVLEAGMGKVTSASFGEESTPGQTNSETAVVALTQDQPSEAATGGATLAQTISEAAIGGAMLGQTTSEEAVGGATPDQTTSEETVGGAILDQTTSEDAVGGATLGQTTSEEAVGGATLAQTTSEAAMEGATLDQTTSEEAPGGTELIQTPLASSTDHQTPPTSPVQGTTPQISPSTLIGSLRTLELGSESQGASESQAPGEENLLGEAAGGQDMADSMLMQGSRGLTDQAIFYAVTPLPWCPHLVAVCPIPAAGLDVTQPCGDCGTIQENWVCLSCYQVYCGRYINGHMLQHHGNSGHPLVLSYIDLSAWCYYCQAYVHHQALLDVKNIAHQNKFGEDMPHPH

[7] = molecular target: Histone deacetylase 1 (Homo sapiens, UniProt Q13547); assay: Inhibition of HDAC1 (unknown origin)
[8] = Half life in Wistar Han rat at 2 mg/kg, iv or 10 mg/kg, po; format: ADME, organism-based; details: in vivo
[9] = Apparent permeability of the compound; format: ADME; details: not told
[10] = Unbound clearance in Wistar Han rat at 2 mg/kg, iv or 10 mg/kg, po; format: ADME, organism-based; details: in vivo
[11] = Oral bioavailability in Wistar Han rat at 10 mg/kg; format: ADME, organism-based; details: in vivo
[12] = Unbound volume of distribution in Wistar Han rat at 2 mg/kg, iv or 10 mg/kg, po; format: ADME, organism-based; details: in vivo

Histone deacetylase 1, sequence (Q13547 whole entry): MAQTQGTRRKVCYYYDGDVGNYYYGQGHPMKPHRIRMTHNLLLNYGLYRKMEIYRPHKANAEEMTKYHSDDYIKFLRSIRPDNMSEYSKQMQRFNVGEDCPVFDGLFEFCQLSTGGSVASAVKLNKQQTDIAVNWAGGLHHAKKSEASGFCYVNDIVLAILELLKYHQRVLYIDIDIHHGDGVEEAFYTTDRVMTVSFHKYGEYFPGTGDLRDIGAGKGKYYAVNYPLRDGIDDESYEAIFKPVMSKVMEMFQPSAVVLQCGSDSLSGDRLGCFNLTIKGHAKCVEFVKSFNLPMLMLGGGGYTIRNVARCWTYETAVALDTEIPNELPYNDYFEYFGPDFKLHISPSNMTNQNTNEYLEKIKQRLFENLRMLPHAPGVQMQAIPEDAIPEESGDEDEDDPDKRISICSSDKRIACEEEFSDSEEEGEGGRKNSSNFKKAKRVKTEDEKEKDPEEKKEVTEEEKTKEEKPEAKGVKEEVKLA
Histone deacetylase 2, sequence (Q92769 whole entry): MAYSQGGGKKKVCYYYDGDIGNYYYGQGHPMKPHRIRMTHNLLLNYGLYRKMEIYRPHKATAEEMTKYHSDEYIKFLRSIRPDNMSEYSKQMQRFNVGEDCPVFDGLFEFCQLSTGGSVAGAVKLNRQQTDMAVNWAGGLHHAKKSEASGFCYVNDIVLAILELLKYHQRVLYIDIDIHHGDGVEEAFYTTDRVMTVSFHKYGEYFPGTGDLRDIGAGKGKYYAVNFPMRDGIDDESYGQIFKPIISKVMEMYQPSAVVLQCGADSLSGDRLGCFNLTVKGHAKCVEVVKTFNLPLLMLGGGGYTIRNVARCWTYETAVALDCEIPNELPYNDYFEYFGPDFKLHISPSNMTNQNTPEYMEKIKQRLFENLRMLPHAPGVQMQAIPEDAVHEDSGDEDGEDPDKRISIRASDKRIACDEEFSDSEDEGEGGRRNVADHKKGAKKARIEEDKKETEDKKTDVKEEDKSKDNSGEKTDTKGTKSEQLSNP
Histone deacetylase 3, sequence (O15379 whole entry): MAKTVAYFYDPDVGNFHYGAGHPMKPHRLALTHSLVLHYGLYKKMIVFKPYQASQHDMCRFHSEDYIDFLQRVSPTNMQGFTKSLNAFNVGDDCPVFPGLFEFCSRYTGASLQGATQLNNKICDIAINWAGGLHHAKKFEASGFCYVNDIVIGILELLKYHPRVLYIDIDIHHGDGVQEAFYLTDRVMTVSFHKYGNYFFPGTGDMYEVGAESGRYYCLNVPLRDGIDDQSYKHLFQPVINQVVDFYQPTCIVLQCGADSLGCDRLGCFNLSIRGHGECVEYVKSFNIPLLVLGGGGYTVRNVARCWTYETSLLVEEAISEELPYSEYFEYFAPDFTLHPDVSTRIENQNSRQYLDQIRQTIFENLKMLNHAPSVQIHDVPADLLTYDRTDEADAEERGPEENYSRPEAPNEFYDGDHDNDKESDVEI

SMILES	IC50 [1]	EC50 [2]	EC50 [3]	IC50 [4]	IC50 [5]	IC50 [6]	IC50 [7]	half-life [8]	Papp [9]	CL free [10]	bioavailability [11]	Vdu [12]
CCC(=O)CCCCC[C@H](NC(=O)[C@H]1CC12CCN(C)CC2)c1[nH]c(-c2ccccc2F)nc1C#N	96 nM	566 nM	1162 nM	39600 nM	10.7 nM	22500 nM	17 nM	–	–	–	–	–
CCC(=O)CCCCC[C@H](NC(=O)C1CCOCC1)c1[nH]c(-c2ccc(F)cc2)nc1C(N)=O	73.8 nM	1834 nM	1504 nM	7570 nM	3.4 nM	27900 nM	12.3 nM	–	–	–	–	–
CCC(=O)CCCCC[C@H](NC(=O)[C@H]1CC12CCN(C)CC2)c1[nH]c(-c2ccc(F)cc2)nc1C#N	–	233 nM	409 nM	–	–	–	3.8 nM	4 h	1.7 ×10⁻⁶ cm/s	244 mL/min/kg	1%	40 L/kg
CCC(=O)CCCCC[C@H](NC(=O)C12CCN(CC1)CC2)c1[nH]c(-c2ccc(F)cc2)nc1C#N	26.9 nM	1731 nM	2207 nM	6930 nM	2.4 nM	> 45000 nM	6.2 nM	–	–	–	–	–
CCC(=O)CCCCC[C@H](NC(=O)[C@H]1CC12CCN(CC)CC2)c1[nH]c(-c2ccc(F)cc2)nc1C(N)=O	5 nM	193 nM	165 nM	6360 nM	0.7 nM	17500 nM	0.4 nM	–	–	–	–	–
CCC(=O)CCCCC[C@H](NC(=O)[C@H]1CC12CCN(CC)CC2)c1[nH]c(-c2ccc(F)cc2)nc1C#N	11.7 nM	161 nM	259 nM	9370 nM	1.8 nM	23600 nM	2.8 nM	–	–	–	–	–
CCC(=O)CCCCC[C@H](NC(=O)C1CN(C)C1)c1[nH]c(-c2ccc(F)cc2)nc1C(N)=O	34.4 nM	775 nM	643 nM	5380 nM	3.6 nM	15900 nM	3.5 nM	–	–	–	–	–
CCC(=O)CCCCCC(NC(=O)c1cncs1)c1[nH]c(-c2ccccc2)nc1C(=O)NCCN(C)C (stereo not drawn)	53.1 nM	1142 nM	853 nM	5340 nM	4.5 nM	> 45000 nM	13.5 nM	–	–	–	–	–
CCC(=O)CCCCC[C@H](NC(=O)C1CN(C)C1)c1[nH]c(-c2ccc(F)cc2)nc1C#N	117 nM	1564 nM	2071 nM	19700 nM	13.8 nM	36900 nM	25.9 nM	–	–	–	–	–
CCC(=O)CCCCC[C@H](NC(=O)[C@H]1CC12CCN(C)CC2)c1[nH]c(-c2ccc3nn(C)cc3c2)nc1C#N	2.1 nM	247 nM	322 nM	12400 nM	0.3 nM	9040 nM	0.4 nM	–	–	–	–	–
CCC(=O)CCCCC[C@H](NC(=O)CN(C)C)c1[nH]c(-c2ccc(F)cc2)nc1C#N	219 nM	1605 nM	3532 nM	29500 nM	26.8 nM	43300 nM	47.9 nM	–	–	–	–	–
